As usually defined, the residual activity is what remains of the control signal, in per cent. In general, IC50 refers to the midpoint of a concentration-inhibition curve.

Calls of active or inactive are those of the source. The rule behind the calls is not given here.

Consider 14 compounds from ChEMBL document CHEMBL3108746, “Novel symmetrical ureas as modulators of protein arginine methyl transferases” (Bioorg Med Chem, 2013).

The subject of experiment [1] is VCaP. The experiment in a line: Cytotoxicity against human VCaP cells after 7 days by Alamar blue staining method. It is filed as functional, cell-based. An outline of the steps: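 VCaP cells seeded at 16,000 cells/well in phenol-red DMEM with 10% cFCS. After 1 day, treated with 0.1 nM R1881 plus a range of compound concentrations. Cell number read 7 days later by Alamar Blue staining on a luminometer.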

In a further experiment the test system is LAPC4. As to the kind of experiment: Cytotoxicity against human LAPC4 cells after 7 days by Alamar blue staining method. Type of experiment: functional, cell-based. To be noted: for IC50: LAPC4, 168 h. The method, boiled down: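 LAPC-4 cells seeded at 4000 cells/well in medium with 2 mM L-glutamine. After 1 day, treated with 1 nM R1881 plus a range of compound concentrations. Cell number read 7 days later by Alamar Blue staining on a luminometer.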
On the technique in general: The colour change of resazurin is a common sign of viable cells or microbes.

Experiment [2] addresses Protein arginine N-methyltransferase 5 (Homo sapiens) (UniProt O14744). As to the kind of experiment: Residual activity of recombinant human PRMT5 expressed in Sf9 cells using histone H4 peptide as substrate at 100 uM by chemiluminescence assay.
Experiment [3] relates to VCaP. As to the kind of experiment: Inhibition of PRMT1 gene expression in androgen-stimulated human VCaP cells by RT-PCR analysis. Type of experiment: functional, cell-based. The method, boiled down: (§1)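 VCaP cells treated with androgen alone or with increasing compound concentrations. Transcript levels measured by real-time PCR with gene-specific fluorogenic probes and normalized to human cyclophilin A. Values are means of independent triplicates.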

In experiment [4] the target is T1, Protein arginine N-methyltransferase 1 (Homo sapiens, UniProt Q99873). As to the kind of experiment: Inhibition of PRMT1-mediated KLK2 gene expression in R1881-stimulated human VCaP cells at 1.56 to 100 uM by RT-PCR analysis. Type of experiment: cell-based. An outline of the steps: as §1
Target sequence in this assay (Q99873 whole entry, looked up): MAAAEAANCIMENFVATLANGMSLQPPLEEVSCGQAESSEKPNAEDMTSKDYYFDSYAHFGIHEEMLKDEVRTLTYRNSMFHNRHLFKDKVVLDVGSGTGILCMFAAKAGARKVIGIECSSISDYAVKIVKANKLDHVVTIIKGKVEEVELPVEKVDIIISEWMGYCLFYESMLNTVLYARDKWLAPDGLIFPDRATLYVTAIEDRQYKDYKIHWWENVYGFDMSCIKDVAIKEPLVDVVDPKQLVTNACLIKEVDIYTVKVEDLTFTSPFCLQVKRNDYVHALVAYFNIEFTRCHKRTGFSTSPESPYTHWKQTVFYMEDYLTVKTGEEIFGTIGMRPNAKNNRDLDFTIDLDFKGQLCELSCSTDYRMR
The target of experiment [5] is T1, Protein arginine N-methyltransferase 1. The experiment in a line: Inhibition of PRMT1-mediated TMPRSS2 gene expression in R1881-stimulated human VCaP cells by RT-PCR analysis. Type of experiment: cell-based. An outline of the steps:
as §1
Target sequence in this assay (Q99873 whole entry, looked up): as above

Experiment [6] shares this target. The experiment in a line: Inhibition of PRMT1-mediated FKBP5 gene expression in R1881-stimulated human VCaP cells by RT-PCR analysis. Type of experiment: cell-based. An outline of the steps:
as §1
Target sequence in this assay (Q99873 whole entry, looked up): as above

Experiment [7] deals with VCaP. As to the kind of experiment: Inhibition of AR gene expression in R1881-stimulated human VCaP cells at 1.56 to 100 uM by RT-PCR analysis. Type of experiment: functional, cell-based. An outline of the steps: as §1
Experiment [8] deals with T1, Protein arginine N-methyltransferase 1. As to the kind of experiment: Inhibition of recombinant human PRMT1 expressed in Escherichia coli using histone H4 peptide as substrate by chemiluminescence assay.
Target sequence in this assay (Q99873 whole entry): as the sequence (Q99873 whole entry, looked up) above
Experiment [9] has as its target Protein arginine N-methyltransferase 5 (Homo sapiens) (UniProt O14744). As to the kind of experiment: Inhibition of recombinant human PRMT5 expressed in Sf9 cells using histone H4 peptide as substrate by chemiluminescence assay. An outline of the steps:
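Purified recombinant human PRMT5 (Sf9-expressed) incubated 1 h with S-adenosylmethionine in 1× TBS pH 8.0 with 0.05% Tween20, on wells precoated with histone H4 peptide. Compounds came from 25 mM DMSO stocks diluted in water. Detection used a primary antibody to symmetric-dimethyl R3 of H4 (1 h), then HRP secondary and chemiluminescence. Mean of duplicates with SD.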

Sequence of Protein arginine N-methyltransferase 5 (Homo sapiens) (O14744 whole entry): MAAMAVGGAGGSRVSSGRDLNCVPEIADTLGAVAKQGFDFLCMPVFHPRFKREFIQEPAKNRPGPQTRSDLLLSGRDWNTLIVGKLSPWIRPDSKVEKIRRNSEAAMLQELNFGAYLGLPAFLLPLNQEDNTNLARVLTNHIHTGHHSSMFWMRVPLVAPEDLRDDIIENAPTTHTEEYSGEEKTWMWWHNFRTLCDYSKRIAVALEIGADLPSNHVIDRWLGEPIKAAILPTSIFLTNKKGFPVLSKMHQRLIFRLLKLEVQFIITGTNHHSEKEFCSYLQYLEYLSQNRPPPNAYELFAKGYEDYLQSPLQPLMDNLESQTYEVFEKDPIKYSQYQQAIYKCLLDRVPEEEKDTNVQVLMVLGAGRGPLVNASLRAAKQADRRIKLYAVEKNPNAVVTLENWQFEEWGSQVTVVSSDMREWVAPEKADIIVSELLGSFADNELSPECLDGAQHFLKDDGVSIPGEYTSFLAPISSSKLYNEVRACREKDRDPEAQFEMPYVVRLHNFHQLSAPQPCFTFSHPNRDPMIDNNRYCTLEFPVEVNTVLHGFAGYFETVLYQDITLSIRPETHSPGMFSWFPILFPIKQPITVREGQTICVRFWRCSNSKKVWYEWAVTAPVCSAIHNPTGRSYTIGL

Turning to `O=C(O)/C=C/c1cccc(N2CCN(c3cccc(/C=C/C(=O)O)c3)C2=O)c1`, the outcome with VCaP [1] and with LAPC4 was inactive. Also, the residual activity in [2] worked out at 61.5%.

As for `O=C(O)/C=C/c1ccc(N2CCCN(c3ccc(/C=C/C(=O)O)cc3)C2=O)cc1`, the outcome in the experiment on VCaP [1] and with LAPC4 was inactive. Moreover, the residual activity in experiment [2] turned out to be 56.4%.

As for `O=C(O)/C=C/c1cccc(NC(=O)Nc2cccc(/C=C/C(=O)O)c2)c1`, the outcome with VCaP [1] and in the experiment on LAPC4 was inactive. Further, in [2], the residual activity is 92.3%.

For `O=C(O)/C=C/c1cccc(N2CCCN(c3cccc(/C=C/C(=O)O)c3)C2=O)c1`, the result with VCaP [1] and in the experiment with LAPC4 was inactive. In addition, the residual activity in experiment [2] was found to be 74.4%.

For `O=C(O)/C=C/c1ccc(N2CCN(c3ccc(/C=C/C(=O)O)cc3)C2=O)cc1`, the outcome in the experiment on VCaP [1] and in the experiment with LAPC4 was inactive. Further, the residual activity in experiment [2] was 35.9%.

As to `O=C(NCc1cccc(C(=O)O)c1)NCc1cccc(C(=O)O)c1`, the result in the experiment on VCaP [1] and in the experiment on LAPC4 was inactive. Further, the residual activity in experiment [2] worked out at 56.4%.

For `O=C(O)CCCCCNC(=O)NCCCCCC(=O)O`, the inhibition entry (in the experiment on VCaP [3]; in [4]; with VCaP [7]) was “inactive” throughout. The inhibition result in experiment [5] and in experiment [6] was “Dose-dependent effect” each time. Further, the outcome with VCaP [1] and with LAPC4 was inactive. Further, the IC50 in experiment [8] turned out to be 6.1 µM. In addition, the residual activity in experiment [2] turned out to be 46.2%.

With `O=C(O)/C=C/c1cccc(N2CCCN(c3cccc(/C=C/C(=O)O)n3)C2=O)n1`, the outcome with VCaP [1] and with LAPC4 was inactive. Also, the residual activity in experiment [2] was 48.7%.

Take `O=C(Nc1ccc2c(O)cc(S(=O)(=O)O)cc2c1)Nc1ccc2c(O)cc(S(=O)(=O)O)cc2c1`: the outcome with VCaP [1] and with LAPC4 was inactive.

In the experiment on LAPC4, `O=C(Nc1ccc2ccc(S(=O)(=O)Nc3ccc4c(c3)OCCO4)cc2c1)Nc1ccc2ccc(S(=O)(=O)Nc3ccc4c(c3)OCCO4)cc2c1` showed an IC50 of 1.5 µM. Besides, in [2], the residual activity came to 71.8%.

With `O=C(O)/C=C/c1cccc(N2CCN(c3cccc(/C=C/C(=O)O)n3)C2=O)n1`, in experiment [9], the inhibition entry was “Active”. Further, the outcome with VCaP [1] and in the experiment with LAPC4 was inactive. Further, in experiment [2], the residual activity came out at 10.3%.

As for `O=C(NCCc1cccc(C(=O)O)c1)NCCc1cccc(C(=O)O)c1`, the inhibition entry in experiment [9] was “Active”. For the same compound, the result in the experiment with VCaP [1] and in the experiment on LAPC4 was inactive. In addition, the residual activity in experiment [2] amounted to 15.4%.

On to `COc1ccc2c3c(cccc13)C(=O)N(C)C2=O`, for which the result with VCaP [1] and with LAPC4 was inactive. Moreover, the IC50 in experiment [8] was determined as 16.3 µM. Further, the residual activity in [2] worked out at 46.2%.

Compound `O=C(Nc1ccc2ccc(S(=O)(=O)Nc3ccc(Oc4ccccc4)cc3)cc2c1)Nc1ccc2ccc(S(=O)(=O)Nc3ccc(Oc4ccccc4)cc3)cc2c1` had a half-maximal inhibitory concentration (IC50) in the experiment with LAPC4 of 8.6 µM. The residual activity in experiment [2] came to 38.5%.
